From ChEMBL document CHEMBL1833840, “RGD mimetics containing phthalimidine fragment as novel ligands of fibrinogen receptor” (Bioorg Med Chem Lett, 2011) come the findings set out here.

The subject of assay [1] is Platelet. The assay is described as follows: Inhibition of ADP-induced platelet aggregation in human platelet rich plasma by Borns method. It counts as functional. A digest of the protocol: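 Human platelet-rich plasma stimulated with ADP, with aggregation followed by Born's method.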
Assay [2] addresses Integrin alpha-IIb/beta-3 (Homo sapiens) (UniProt P08514). The assay is described as follows: Displacement of FITC-labeled fibrinogen from alphaIIbbeta3 in human platelets.

Integrin alpha-IIb/beta-3 (Homo sapiens), sequence (P08514 whole entry, looked up): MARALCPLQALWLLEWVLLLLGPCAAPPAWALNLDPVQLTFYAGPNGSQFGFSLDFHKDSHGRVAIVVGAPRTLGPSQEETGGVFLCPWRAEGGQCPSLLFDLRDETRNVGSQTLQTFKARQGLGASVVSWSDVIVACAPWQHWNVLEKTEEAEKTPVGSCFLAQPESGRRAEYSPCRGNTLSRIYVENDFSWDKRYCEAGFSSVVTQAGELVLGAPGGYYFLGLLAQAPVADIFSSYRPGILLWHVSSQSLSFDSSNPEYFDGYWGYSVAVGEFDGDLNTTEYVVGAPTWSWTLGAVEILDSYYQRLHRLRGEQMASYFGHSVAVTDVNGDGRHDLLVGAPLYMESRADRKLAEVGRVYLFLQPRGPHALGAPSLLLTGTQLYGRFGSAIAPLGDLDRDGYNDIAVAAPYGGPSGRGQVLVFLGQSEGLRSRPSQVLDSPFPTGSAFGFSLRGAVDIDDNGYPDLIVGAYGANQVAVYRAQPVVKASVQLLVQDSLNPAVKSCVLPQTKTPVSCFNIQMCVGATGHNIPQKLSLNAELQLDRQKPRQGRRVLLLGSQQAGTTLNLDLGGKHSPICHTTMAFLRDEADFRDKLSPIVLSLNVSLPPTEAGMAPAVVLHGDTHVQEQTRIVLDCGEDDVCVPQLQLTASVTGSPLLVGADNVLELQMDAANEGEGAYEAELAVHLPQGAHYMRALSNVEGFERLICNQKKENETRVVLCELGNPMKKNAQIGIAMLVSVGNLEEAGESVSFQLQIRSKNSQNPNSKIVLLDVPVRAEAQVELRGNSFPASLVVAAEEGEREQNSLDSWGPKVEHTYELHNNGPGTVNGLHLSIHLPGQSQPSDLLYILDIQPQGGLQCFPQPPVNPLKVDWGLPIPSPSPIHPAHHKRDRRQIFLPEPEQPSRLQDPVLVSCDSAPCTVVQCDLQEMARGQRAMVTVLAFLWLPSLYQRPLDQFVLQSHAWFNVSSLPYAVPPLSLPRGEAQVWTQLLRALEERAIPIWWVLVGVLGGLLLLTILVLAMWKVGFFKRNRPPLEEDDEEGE

Usually IC50 stands for the concentration that gives 50% inhibition. Higher therefore signals lower potency. With `O=C(O)CN1Cc2ccc(NC(=O)c3ccc(C4CCNCC4)cc3)cc2C1=O`, the IC50 in assay [1] was determined as 24000 nM; in assay [2], 270 nM.
The like results for `O=C(O)CN1Cc2ccc(NC(=O)c3ccc4c(c3)CNCC4)cc2C1=O` were, in that order, 120000 nM and 1200 nM.
The like results for `O=C(O)CCN1Cc2ccc(NC(=O)CCCC3CCNCC3)cc2C1=O` were, in that order, 5900 nM and 5.5 nM.
Regarding `O=C(O)CCN1Cc2ccc(NC(=O)c3ccc(C4CCNCC4)cc3)cc2C1=O`, the IC50 in assay [1] turned out to be 9600 nM; in assay [2], 6.8 nM.
In the case of `O=C(O)CCN1Cc2ccc(NC(=O)c3ccc(N4CCNCC4)cc3)cc2C1=O`, half-maximal inhibition in assay [1] (IC50) was put at 540 nM.
As to `O=C(O)CCN1Cc2ccc(NC(=O)c3ccc4c(c3)CNCC4)cc2C1=O`, the IC50 in assay [1] was 1100 nM; in assay [2], 6.5 nM.
The compound `O=C(O)CCCN1Cc2ccc(NC(=O)CCCC3CCNCC3)cc2C1=O` came in with an IC50 in assay [1] of 51000 nM.
Still for that read-out and setting: in the case of `O=C(O)CCCN1Cc2ccc(NC(=O)c3ccc(C4CCNCC4)cc3)cc2C1=O` it was 410000 nM; in that of `O=C(O)CCCN1Cc2ccc(NC(=O)c3ccc4c(c3)CNCC4)cc2C1=O`, 330000 nM.
Consider `O=C(O)CCNC(=O)CCNC(=O)c1ccc2c(c1)CNCC2`, for which the IC50 stood at 1100 nM in assay [1] and 22 nM in assay [2].
In assay [1], `Cc1ccc(S(=O)(=O)N[C@@H](CNC(=O)Cc2cn(CCCC3CCNCC3)c3ccccc23)C(=O)O)cc1` displayed an IC50 of 4500 nM.
The same measure, in the same setting: in the case of `N=C(N)c1ccc(C(=O)Nc2ccc3c(c2)CCN(CC(=O)O)C3)cc1` it was 90 nM.
Compound `O=C(O)CN1Cc2ccc(NC(=O)CCCC3CCNCC3)cc2C1=O` yielded a concentration for half-maximal inhibition (IC50) in assay [1] of 66000 nM.
On the same count and under the same terms, the same measure for `O=C(O)CCNC(=O)c1ccc2c(c1)C(=O)N(CCC1CCNCC1)C2`: 25 nM.
For `CC(CC(=O)O)N1Cc2ccc(NC(=O)CCCC3CCNCC3)cc2C1=O` (racemic), the IC50 in assay [1] turned out to be 5400 nM; in assay [2], 350 nM.
`CC(CC(=O)O)N1Cc2ccc(NC(=O)c3ccc(C4CCNCC4)cc3)cc2C1=O` (racemic) gave an IC50 in assay [1] of 6200 nM.
As for `CC(CC(=O)O)N1Cc2ccc(NC(=O)c3ccc(N4CCNCC4)cc3)cc2C1=O` (racemic), the IC50 in assay [1] worked out at 3740 nM; in assay [2], 37 nM.
The like results for `CC(CC(=O)O)N1Cc2ccc(NC(=O)c3ccc4c(c3)CNCC4)cc2C1=O` (racemic) were, in that order, 86 nM and 6.5 nM.
